Experiments:
[1] = organism: Canis familiaris; experiment: The chronotropic effect tested in vitro by using isolated blood-perfused dog heart preparations; assay type: functional, Canis lupus familiaris
How it was run: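 Isolated dog sinoatrial node preparation, cross-circulated through cannulated arteries with blood from a pentobarbital-anesthetized, heparinized donor dog. Compounds were given intra-arterially by microsyringe, and sinus rate was recorded. Reported as an activity ratio: amrinone ED50 (dose giving half-maximal amrinone response) divided by the test-compound dose producing the same response.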

[2] = organism: Canis familiaris; experiment: The inotropic effect tested in vitro by using isolated blood-perfused dog heart preparations; assay type: functional, Canis lupus familiaris
How it was run: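 Isolated dog papillary muscle, blood-perfused by cross-circulation through cannulated arteries from a pentobarbital-anesthetized, heparinized donor dog. Intra-arterial microsyringe injection; developed tension recorded. Activity ratio = amrinone ED50 (half-maximal amrinone response) / test-compound dose producing an equal response.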

SMILES	Activity [1]	Activity [2]
COc1ccc(CNCC(O)COc2ccc3nc(O)ccc3c2)cc1 (stereo unspecified)	0	4.9
CCN(CCc1ccccc1)CC(O)COc1ccc2nc(O)ccc2c1 (stereo unspecified)	0.8	6.9
CCN(CCOc1ccccc1)CC(O)COc1ccc2nc(O)ccc2c1 (stereo unspecified)	0	5.3
COc1ccc(CN(C)CC(O)COc2ccc3nc(O)ccc3c2)cc1 (stereo unspecified)	0.2	2.8
CN(CCCN(C)c1ccccc1)CC(O)COc1ccc2nc(O)ccc2c1 (stereo unspecified)	0	1.3
CCN(Cc1ccccc1)CC(O)COc1cc(F)c2nc(O)ccc2c1 (stereo unspecified)	0	4.1
COc1cccc(CNCC(O)COc2ccc3nc(O)ccc3c2)c1 (stereo unspecified)	0	3.8
Oc1ccc2cc(OCC(O)CNCc3cccs3)ccc2n1 (stereo unspecified)	0.8	3.1
Oc1ccc2cc(OCC(O)CNCc3ccccn3)ccc2n1 (stereo unspecified)	0	0.6
Oc1ccc2cc(OCC(O)CNCc3ccc(F)cc3)ccc2n1 (stereo unspecified)	0	3.5
CN(Cc1ccccc1)CC(O)COc1ccc2c(c1)CCC(=O)N2 (stereo unspecified)	-0.2	0.1
Oc1ccc2cc(OCC(O)CNCCc3ccccc3)ccc2n1 (stereo unspecified)	0	1.5
CN(Cc1ccncc1)CC(O)COc1ccc2nc(O)ccc2c1 (stereo unspecified)	0.1	2.3
CN(Cc1ccccn1)CC(O)COc1ccc2nc(O)ccc2c1 (stereo unspecified)	0	2.2
CN(Cc1ccccc1)CC(O)COc1ccc2nc(O)ccc2c1 (stereo unspecified)	0	5.1
Oc1ccc2cc(OCC(O)CNCc3ccccc3)ccc2n1 (stereo unspecified)	0	2.2
CN(Cc1ccc(F)cc1)CC(O)COc1ccc2nc(O)ccc2c1 (stereo unspecified)	0	2.8
CN(CCSc1ccccc1)CC(O)COc1ccc2nc(O)ccc2c1 (stereo unspecified)	-1.1	4.5
CN(CC[S+]([O-])c1ccccc1)CC(O)COc1ccc2nc(O)ccc2c1 (stereo unspecified)	0	2.3

SMILES	Activity [1]	Activity [2]
CN(CCc1ccccn1)CC(O)COc1ccc2nc(O)ccc2c1 (stereo unspecified)	0	2.2
COc1ccc(CNCC(O)COc2ccc3[nH]c(=O)ccc3c2)cc1OC (stereo unspecified) [TOBORINONE]	0	5.2
Oc1ccc2cc(OCC(O)CNCCCc3ccccc3)ccc2n1 (stereo unspecified)	0.4	3.6
CCN(CCCc1ccccc1)CC(O)COc1ccc2nc(O)ccc2c1 (stereo unspecified)	0.2	3.2
Cc1ccc(CN(C)CC(O)COc2ccc3nc(O)ccc3c2)cc1 (stereo unspecified)	0	1.7
CN(CCS(=O)(=O)c1ccccc1)CC(O)COc1ccc2nc(O)ccc2c1 (stereo unspecified)	0.1	2.1
CCN(Cc1ccccc1)CC(O)COc1ccc2nc(O)ccc2c1 (stereo unspecified)	0	4
COc1ccc(CNCC(O)COc2cccc3ccc(O)nc23)cc1OC (stereo unspecified)	0	0
CN(Cc1ccc(Cl)cc1)CC(O)COc1ccc2nc(O)ccc2c1 (stereo unspecified)	0.1	4
CN(Cc1ccccc1)CC(O)COc1ccc2nc(O)c(C#N)cc2c1 (stereo unspecified)	1.1	1.6
CN(CCCSc1ccccc1)CC(O)COc1ccc2nc(O)ccc2c1 (stereo unspecified)	4.3	1.3
COc1ccc(CCNCC(O)COc2ccc3nc(O)ccc3c2)cc1OC (stereo unspecified)	-0.5	1.7
CN(Cc1cccnc1)CC(O)COc1ccc2nc(O)ccc2c1 (stereo unspecified)	0.3	1.7
CN(CCN(C)c1ccccc1)CC(O)COc1ccc2nc(O)ccc2c1 (stereo unspecified)	0	5
Oc1ccc2cc(OCC(O)CNCc3ccc(Cl)cc3)ccc2n1 (stereo unspecified)	0	4.9
COc1ccc(CNCC(O)COc2cccc3nc(O)ccc23)cc1OC (stereo unspecified)	0	0
COc1ccc(CNCC(O)COc2ccc3ccc(O)nc3c2)cc1OC (stereo unspecified)	-0.2	0
CCN(Cc1ccccc1)CC(O)COc1cc(C)c2nc(O)ccc2c1 (stereo unspecified)	-0.4	0.8
COc1ccc(CNCC(O)COc2cc(C)c3nc(O)ccc3c2)cc1OC (stereo unspecified)	0	0.5

From ChEMBL document CHEMBL1125299, “Novel positive inotropic agents: synthesis and biological activities of 6-(3-amino-2-hydroxypropoxy)-2(1H)-quinolinone derivatives” (1992)
